Results taken from ChEMBL document CHEMBL1127529, “Antipsoriatic anthrones with modulated redox properties. 2. Novel derivatives of chrysarobin and isochrysarobin--antiproliferative activity and 5-lipoxygenase inhibition” (J Med Chem, 1994).

Key:
[1] = Deoxyribose degradation assay as hydroxy radical formation; format: functional
In short: (§1)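 2-Deoxy-D-ribose (2 mM) was incubated with FeCl3 (0.1 mM) and compound (75 μM) in KH2PO4-KOH buffer pH 7.4 (30 mM) for 2 h at 37 °C with shaking. TBA-reactive material was read at 532 nm. Result is µmol malondialdehyde per mmol deoxyribose.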

HaCaT = assay: Antiproliferative activity against HaCaT cells; format: functional, cell-based; conditions: Homo sapiens
In short: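 HaCaT human keratinocytes were kept in DMEM with 10% FCS, penicillin and streptomycin at 37 °C under 8% CO2. After 48 h the cells were detached with trypsin/EDTA and counted by phase-contrast microscopy.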

[2] = target: T1, Arachidonate 5-lipoxygenase (Bos taurus, UniProt Q9BEG3); assay: Inhibition of 5-lipoxygenase in bovine polymorphonuclear leukocytes; format: cell-based
T1 sequence (Q9BEG3 whole entry): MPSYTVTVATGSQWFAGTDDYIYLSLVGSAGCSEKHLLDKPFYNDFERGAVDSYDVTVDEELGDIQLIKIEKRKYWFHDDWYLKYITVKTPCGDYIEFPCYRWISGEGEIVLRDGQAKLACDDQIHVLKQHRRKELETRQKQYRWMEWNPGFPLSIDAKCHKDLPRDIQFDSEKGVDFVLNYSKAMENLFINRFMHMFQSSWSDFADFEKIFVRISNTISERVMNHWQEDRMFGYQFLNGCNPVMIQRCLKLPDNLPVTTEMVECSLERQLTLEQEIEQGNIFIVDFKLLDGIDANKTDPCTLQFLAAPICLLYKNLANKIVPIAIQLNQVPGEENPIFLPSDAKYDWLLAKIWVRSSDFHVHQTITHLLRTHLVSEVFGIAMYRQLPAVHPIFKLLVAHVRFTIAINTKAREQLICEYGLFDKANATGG
In short: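 Bovine PMNL (10^7 cells/mL) were stimulated with Ca-ionophore. Compound was preincubated for 15 min at 37 °C.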

Liposome = assay: Inhibition of 2,2'-azobis(2-aminopropane)hydrochloride (AAPH) induced lipid peroxidation in bovine brain phospholipid liposomes; format: functional, subcellular, Bos taurus
[3] = Reducing activity against 2,2-diphenyl-1-picrylhydrazyl (DPPH) with equimolar compound; format: functional
In short: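 Test compound and DPPH, each 10⁻⁴ M in acetone/PBS (1-1 v/v), mixed 1 mL + 1 mL. DPPH reduction followed spectrophotometrically at 516 nm. Reciprocal DPPH concentration plotted against time gave straight lines, and second-order rate constants (M⁻¹ s⁻¹) were taken from the slopes. Values are means, N = 3-6. Highly reactive compounds gave approximate values only.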

[4] = Partition coefficient (logP) (HPLC); format: physicochemical; conditions: octanol/water
In short: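 Reversed-phase HPLC with MeOH/water/HOAc (77-23-0.1) as eluant, adjusted to pH 5.5 with concentrated NH3.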

[5] = Deoxyribose degradation as a measure of hydroxy radical formation.; format: functional; in short: as §1

Structure (SMILES): O=C1c2c(O)cccc2Cc2cc(Cc3ccc(O)cc3)cc(O)c21
- DD (uM of MDA mM-1) [1]: 0.27
- IC50 (HaCaT): 0.4 µM
- IC50 [2]: > 30 µM
- IC50 (Liposome): 14 µM
- kDPPH [3]: 12.6 M⁻¹ s⁻¹
- logP [4]: 4.52

Structure (SMILES): COc1ccccc1Cc1ccc2c(c1O)C(=O)c1c(O)cccc1C2
- DD (uM of MDA mM-1) [5]: < 0.25
- IC50 [2]: > 30 µM
- kDPPH [3]: 12 M⁻¹ s⁻¹
- logP [4]: 5.62

Structure (SMILES): O=C1c2c(O)cccc2Cc2cc(Cc3ccc(O)cc3O)cc(O)c21
- DD (uM of MDA mM-1) [1]: 3.26
- IC50 (HaCaT): 0.5 µM
- IC50 [2]: 7 µM
- IC50 (Liposome): 16 µM
- kDPPH [3]: 39.3 M⁻¹ s⁻¹
- logP [4]: 3.67

Structure (SMILES): COc1ccc(C(=O)c2cc(O)c3c(c2)Cc2cccc(O)c2C3=O)cc1
- DD (uM of MDA mM-1) [5]: 0.98
- IC50 (HaCaT): 1.7 µM
- IC50 [2]: > 30 µM
- kDPPH [3]: > 100 M⁻¹ s⁻¹
- logP [4]: 4.83

Structure (SMILES): COc1c(OC)c(OC(C)=O)c2cc(Cl)ccc2c1OC(C)=O [LONAPALENE]
- DD (uM of MDA mM-1) [1]: < 0.15
- IC50 (HaCaT): 3.2 µM
- IC50 (Liposome): > 50 µM

Structure (SMILES): O=C1c2c(O)cccc2Cc2ccc(Cc3cccc(Oc4ccccc4)c3)c(O)c21
- DD (uM of MDA mM-1) [5]: < 0.15
- IC50 [2]: > 30 µM
- kDPPH [3]: 6.4 M⁻¹ s⁻¹
- logP [4]: 6.35

Structure (SMILES): O=C1c2c(O)cccc2Cc2ccc(Cc3ccc(O)cc3)c(O)c21
- DD (uM of MDA mM-1) [5]: 0.38
- IC50 (HaCaT): 0.8 µM
- IC50 [2]: 7 µM
- IC50 (Liposome): 43 µM
- kDPPH [3]: > 100 M⁻¹ s⁻¹
- logP [4]: 4.66

Structure (SMILES): O=C1c2c(O)cccc2Cc2ccc(CCCc3ccccc3)c(O)c21
- DD (uM of MDA mM-1) [5]: 0.56
- IC50 (HaCaT): > 5 µM
- IC50 [2]: 11 µM
- IC50 (Liposome): 67 µM
- kDPPH [3]: 11.1 M⁻¹ s⁻¹
- logP [4]: 6.44

Structure (SMILES): O=C1c2c(O)cccc2Cc2ccc(Cc3ccccc3)c(O)c21
- DD (uM of MDA mM-1) [5]: < 0.25
- IC50 (HaCaT): > 5 µM
- IC50 [2]: > 30 µM
- IC50 (Liposome): 98 µM
- kDPPH [3]: 11.2 M⁻¹ s⁻¹
- logP [4]: 5.61

Structure (SMILES): O=C(c1ccccc1)c1ccc2c(c1O)C(=O)c1c(O)cccc1C2
- DD (uM of MDA mM-1) [5]: 2.68
- IC50 (HaCaT): 1.6 µM
- IC50 [2]: 18 µM
- IC50 (Liposome): 43 µM
- kDPPH [3]: > 100 M⁻¹ s⁻¹
- logP [4]: 4.47

Structure (SMILES): COc1ccc(OC)c(Cc2cc(O)c3c(c2)Cc2cccc(O)c2C3=O)c1
- DD (uM of MDA mM-1) [5]: 0.51
- IC50 (HaCaT): 0.2 µM
- IC50 [2]: > 30 µM
- kDPPH [3]: 14.8 M⁻¹ s⁻¹
- logP [4]: 5.17

Structure (SMILES): COc1ccc(Cc2cc(O)c3c(c2)Cc2cccc(O)c2C3=O)c(OC)c1
- DD (uM of MDA mM-1) [5]: 0.32
- IC50 (HaCaT): 0.4 µM
- IC50 [2]: > 30 µM
- IC50 (Liposome): > 200 µM
- kDPPH [3]: 10.3 M⁻¹ s⁻¹
- logP [4]: 5.34

Structure (SMILES): COc1ccc(Cc2ccc3c(c2O)C(=O)c2c(O)cccc2C3)cc1
- DD (uM of MDA mM-1) [5]: < 0.25
- IC50 [2]: > 30 µM
- kDPPH [3]: 11.3 M⁻¹ s⁻¹
- logP [4]: 5.62

Structure (SMILES): O=C1c2c(O)cccc2Cc2cc(Cc3cc(O)ccc3O)cc(O)c21
- DD (uM of MDA mM-1) [5]: 1.74
- IC50 (HaCaT): 0.4 µM
- IC50 (Liposome): 3 µM
- kDPPH [3]: > 100 M⁻¹ s⁻¹
- logP [4]: 3.2

Structure (SMILES): O=C1c2c(O)cccc2Cc2cc(Cc3ccccc3)cc(O)c21
- DD (uM of MDA mM-1) [5]: < 0.25
- IC50 [2]: > 30 µM
- IC50 (Liposome): 64 µM
- kDPPH [3]: 18.1 M⁻¹ s⁻¹
- logP [4]: 5.29

Structure (SMILES): O=C1c2c(O)cccc2Cc2cc(Cc3ccc(O)c(O)c3)cc(O)c21
- DD (uM of MDA mM-1) [5]: 0.41
- IC50 (HaCaT): 0.5 µM
- IC50 [2]: 2 µM
- IC50 (Liposome): 4 µM
- kDPPH [3]: > 100 M⁻¹ s⁻¹
- logP [4]: 3.88

Structure (SMILES): O=C(O)c1ccccc1Cc1ccc2c(c1O)C(=O)c1c(O)cccc1C2
- DD (uM of MDA mM-1) [5]: 1.2
- IC50 (HaCaT): > 5 µM
- IC50 [2]: 4 µM
- IC50 (Liposome): 42 µM
- kDPPH [3]: 16.9 M⁻¹ s⁻¹
- logP [4]: 4.48

Structure (SMILES): O=C1c2c(O)cccc2Cc2ccc(CCCc3ccc(O)cc3)c(O)c21
- DD (uM of MDA mM-1) [5]: < 0.15
- IC50 (HaCaT): 0.4 µM
- IC50 [2]: 2 µM
- IC50 (Liposome): 50 µM
- kDPPH [3]: > 100 M⁻¹ s⁻¹
- logP [4]: 5.27

Structure (SMILES): Cc1ccc(C(=O)c2cc(O)c3c(c2)Cc2cccc(O)c2C3=O)cc1
- DD (uM of MDA mM-1) [5]: 1.01
- IC50 [2]: > 30 µM
- IC50 (Liposome): 40 µM
- kDPPH [3]: > 100 M⁻¹ s⁻¹
- logP [4]: 5.14

Structure (SMILES): O=C(O)c1ccc(Cc2ccc3c(c2O)C(=O)c2c(O)cccc2C3)cc1
- DD (uM of MDA mM-1) [5]: < 0.25
- IC50 (Liposome): 62 µM
- kDPPH [3]: 9.9 M⁻¹ s⁻¹
- logP [4]: 4.1
